Active and inactive are the calls of the source. The rule behind the calls is not given here.
Experiments:
[1] = molecular target: T1, Signal transducer and activator of transcription 3 (Homo sapiens, UniProt P40763); test: Inhibition of Stat3 activity in human glioma (G22) patient-derived mouse xenograft cells assessed as phosphorylated Stat3 level at 5 uM after 3 hrs by immunoblot analysis
Summary of the method: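 Cultured G22 glioma patient-derived mouse xenograft cells (DMEM, 5–10% heat-inactivated FBS) treated with 5 μM compound for 0–24 h. Whole-cell lysates immunoblotted for pStat3, Stat3, GAPDH.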

MDA-MB-231 [2] = test: Anticlonogenic activity against human MDA-MB-231 cells for 72 hrs measured after 2 weeks by crystal-violet staining based assay; type: functional, cell-based
Summary of the method: (§1)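 Single-cell seeding at 250 cells per well; cells treated once the next day for 72 h with 0–5 μM compound, then grown until large colonies were visible (NIH3T3 1 week, MDA-MB-231 and U251MG 2 weeks, MCF-7 4 weeks). Colonies stained with crystal violet for 4 h, imaged and counted.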

NIH3T3 = test: Inhibition of Stat5 dimer DNA binding activity in EGF-stimulated mouse NIH3T3 nuclear extract expressing human EGFR at 5 uM preincubated for 30 mins followed by addition of radiolabeled probe MGFe for 30 mins by EMSA; type: cell-free
[3] = molecular target: Signal transducer and activator of transcription 3 (Mus musculus) (UniProt P42227); test: Inhibition of Stat3 dimer DNA binding activity in mouse NIH3T3/vSrc nuclear extract at 5 uM preincubated for 30 mins followed by addition of radiolabeled probe hSIE for 30 mins by EMSA
[4] = molecular target: Mitogen-activated protein kinase 1 and 3 (ERK2 and ERK1) (Mus musculus) (UniProt P63085+Q63844); test: Modulation of EGF-induced Erk1/2 phosphorylation in mouse NIH3T3 cells expressing human EGFR at 5 uM preincubated for 3 hrs followed by stimulation with 1 ug/ml EGF for 12 mins by immunoblot analysis; type: cell-based
Summary of the method: (§2)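 NIH3T3/hEGFR fibroblasts pretreated with or without 5 μM compound for 3 h, then stimulated with 1 μg/ml EGF for 12 min. Whole-cell lysates of equal total protein immunoblotted for phospho and total Stat3, Stat1, Stat5, Erk1/2. Controls were 0.025% DMSO-treated cells. Representative of 2–4 independent determinations.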

[5] = molecular target: T1, Signal transducer and activator of transcription 3; test: Inhibition of Stat3 activity in human U251MG cells assessed as phosphorylated Stat3 level after 2 hrs by immunoblot analysis; type: cell-based; conditions: U-251
Summary of the method: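 U251MG cells treated with 5 μM compound for 0–24 h, or with 0–5 μM for 2 h. Whole-cell lysates immunoblotted for pStat3, Stat3, GAPDH. Control was 0.025% DMSO-treated cells.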

Glioma cell [6] = test: Effect on cell morphology in human Glioma (G22) patient derived xenograft cells assessed as 3D spheroids formation at 5 uM for 24 hrs measured after 48 hrs by inverted fluorescence microscope analysis; type: functional
Summary of the method: (§3)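 G22 patient-derived xenograft glioma cells seeded at 1,000 cells/well in ultra-low-binding round-bottom wells, grown 48 h into 3D spheroids, then treated once with 5 μM compound or DMSO; matrigel added after 24 h. Spheroids imaged at 5× magnification on an inverted fluorescence microscope every 24 h for up to 120 h.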

[7] = molecular target: T1, Signal transducer and activator of transcription 3; test: Inhibition of Stat3 activity in human U251MG cells assessed as phosphorylated Stat3 level at 5 uM by immunoblot analysis; type: cell-based; conditions: U-251, TDE = time-dependent effect
SF-295 [8] = test: Antiproliferative activity against human SF295 cells at 5 uM for 72 hrs by cyquant assay; type: functional, cell-based
MDA-MB-231 [9] = test: Antiproliferative activity against human MDA-MB-231 cells for 72 hrs by cyquant assay; type: functional, cell-based; conditions: MDA-MB-231, 72 h
Summary of the method: (§4)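 CyQuant proliferation assay after 72 h compound exposure of cultured cells; relative viability normalized to DMSO-treated control; IC50 values derived. Glioma lines grown in RPMI or DMEM with 10% FBS and 1% nonessential amino acids.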

[10] = molecular target: T1, Signal transducer and activator of transcription 3; test: Inhibition of Stat3 dimer DNA binding activity in human U251MG cells nuclear extract at 5 uM after 0.5 to 24 hrs by EMSA using radiolabeled probe hSIE; type: cell-based; conditions: U-251
Summary of the method: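 Sub-confluent U251MG or U373MG cells treated with compound (5 μM for 0–24 h, or 0–5 μM for 1.5 h). Stat3:DNA bands scanned, quantified and plotted against concentration to derive IC50. Controls were 0.025% DMSO.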

[11] = molecular target: Signal transducer and activator of transcription 3 (Mus musculus) (UniProt P42227); test: Inhibition of Stat3 dimer DNA binding activity in EGF-stimulated mouse NIH3T3 nuclear extract expressing human EGFR assessed as residual activity at 5 uM preincubated for 30 mins followed by addition of radiolabeled probe hSIE for 30 mins by EMSA
SF-295 [12] = test: Anticlonogenic activity against human SF295 cells for 72 hrs by crystal-violet staining based assay; type: functional, cell-based
U-251 [13] = test: Inhibition of cell migration in human U251MG cells at 5 uM after 19 hrs by wound healing assay; type: functional, cell-based
Summary of the method: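 Scratch assay: sub-confluent U251MG monolayers wounded with pipette tips, treated once with 0–5 μM compound or DMSO, allowed to migrate into the denuded area over 19 h. Imaged at 10× on an inverted microscope.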

[14] = Antiproliferative activity against human SF295 cells for 72 hrs by cyquant assay; type: functional, cell-based; conditions: SF-295, 72 h; summary of the method: as §4
Glioma cell [15] = test: Effect on cell morphology in human Glioma (G22) patient derived xenograft cells assessed as cell disaggregation of spheroids at 5 uM for 24 hrs measured after 48 to 96 hrs by inverted fluorescence microscope analysis in presence of matrigel; type: functional; summary of the method: as §3
[16] = Antiproliferative activity against human U373MG cells for 72 hrs by cyquant assay; type: functional, cell-based, U-373MG ATCC; conditions: U373 MG; summary of the method: as §4
U-251 [17] = test: Effect on SOCS3 expression in human U251MG cells at 5 uM after 0.5 to 24 hrs by immunoblot analysis; type: functional, cell-based
Summary of the method: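 U251MG cells treated with 5 μM compound for 0–24 h; whole-cell lysates of equal total protein immunoblotted. Controls were 0.025% DMSO-treated cells. Representative of 2–4 independent determinations.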

[18] = molecular target: Signal transducer and activator of transcription 3 (Mus musculus) (UniProt P42227); test: Inhibition of EGF-induced Stat3 phosphorylation in mouse NIH3T3 cells expressing human EGFR at 5 uM preincubated for 3 hrs followed by stimulation with 1 ug/ml EGF for 12 mins by immunoblot analysis; type: cell-based; summary of the method: as §2
[19] = Cytotoxicity against mouse NIH/3T3 cells assessed as colony survival at 1 to 5 uM for 72 hrs measured after 1 week by crystal-violet staining based assay; type: cell-based; conditions: nih3t3, 5 µM; summary of the method: as §1
[20] = molecular target: Signal transducer and activator of transcription 1/ 3 (Mus musculus) (UniProt P42227+P42225); test: Inhibition of Stat1:Stat3 dimer DNA binding activity in EGF-stimulated mouse NIH3T3 nuclear extract expressing human EGFR assessed as residual activity at 5 uM preincubated for 30 mins followed by addition of radiolabeled probe hSIE for 30 mins by EMSA; type: cell-free
[21] = Antiproliferative activity against human U251MG cells at 5 uM for 72 hrs by cyquant assay; type: functional; conditions: U-251, 72 h; summary of the method: as §4
MCF7 = test: Anticlonogenic activity against human MCF7 cells for 72 hrs measured after 4 weeks by crystal-violet staining based assay; type: functional, cell-based; summary of the method: as §1

Sequence of Signal transducer and activator of transcription 3 (Mus musculus) (P42227 whole entry): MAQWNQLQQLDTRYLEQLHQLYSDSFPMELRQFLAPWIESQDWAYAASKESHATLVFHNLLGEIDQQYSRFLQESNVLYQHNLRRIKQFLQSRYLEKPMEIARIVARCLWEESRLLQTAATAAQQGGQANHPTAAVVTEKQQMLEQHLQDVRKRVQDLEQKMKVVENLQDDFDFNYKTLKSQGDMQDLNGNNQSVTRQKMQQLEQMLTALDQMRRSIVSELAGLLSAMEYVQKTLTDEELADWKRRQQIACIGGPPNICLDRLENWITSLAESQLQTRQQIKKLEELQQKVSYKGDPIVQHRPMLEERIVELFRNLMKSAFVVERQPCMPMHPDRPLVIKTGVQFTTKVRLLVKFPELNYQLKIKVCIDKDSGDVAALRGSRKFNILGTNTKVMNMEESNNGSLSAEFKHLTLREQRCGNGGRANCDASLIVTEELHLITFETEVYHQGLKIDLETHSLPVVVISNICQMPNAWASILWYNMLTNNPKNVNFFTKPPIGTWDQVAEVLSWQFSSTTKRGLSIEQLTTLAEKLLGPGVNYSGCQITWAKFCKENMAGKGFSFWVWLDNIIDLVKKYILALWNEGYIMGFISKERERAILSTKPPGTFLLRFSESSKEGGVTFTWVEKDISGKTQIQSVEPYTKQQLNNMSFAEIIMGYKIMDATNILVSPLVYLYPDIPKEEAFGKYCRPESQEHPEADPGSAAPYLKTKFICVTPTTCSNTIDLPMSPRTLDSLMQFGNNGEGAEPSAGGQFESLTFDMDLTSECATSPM
T1 sequence (P40763 whole entry): as the sequence (P42227 whole entry) above, with D760E counted along it
Sequence of Mitogen-activated protein kinase 1 and 3 (ERK2 and ERK1) (Mus musculus) (P63085 whole entry, looked up): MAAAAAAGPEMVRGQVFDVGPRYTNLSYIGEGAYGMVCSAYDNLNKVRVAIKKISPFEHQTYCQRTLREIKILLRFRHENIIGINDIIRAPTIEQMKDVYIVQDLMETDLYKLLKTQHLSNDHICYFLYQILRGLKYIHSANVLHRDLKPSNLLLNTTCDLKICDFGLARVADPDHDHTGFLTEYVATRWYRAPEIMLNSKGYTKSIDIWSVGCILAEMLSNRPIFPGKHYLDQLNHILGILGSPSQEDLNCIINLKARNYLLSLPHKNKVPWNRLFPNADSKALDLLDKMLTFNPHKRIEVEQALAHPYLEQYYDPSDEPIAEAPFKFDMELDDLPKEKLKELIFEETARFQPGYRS
Sequence of Mitogen-activated protein kinase 1 and 3 (ERK2 and ERK1) (Mus musculus) (Q63844 whole entry, looked up): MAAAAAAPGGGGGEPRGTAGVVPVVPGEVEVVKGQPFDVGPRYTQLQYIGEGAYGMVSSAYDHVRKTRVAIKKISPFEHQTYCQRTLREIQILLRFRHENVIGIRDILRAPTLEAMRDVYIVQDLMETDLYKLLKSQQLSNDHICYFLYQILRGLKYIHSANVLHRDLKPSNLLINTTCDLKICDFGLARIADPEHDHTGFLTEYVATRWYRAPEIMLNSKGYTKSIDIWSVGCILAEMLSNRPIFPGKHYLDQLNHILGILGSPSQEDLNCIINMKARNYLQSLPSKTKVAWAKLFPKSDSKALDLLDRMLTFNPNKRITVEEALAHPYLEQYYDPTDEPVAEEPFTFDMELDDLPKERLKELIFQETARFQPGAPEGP

inhibition [1] | inhibition (NIH3T3) | inhibition [3] | inhibition [4] | inhibition [5] | inhibition [7] | IC50 (MDA-MB-231 [9]) | inhibition [10] | Activity [11] | inhibition [18] | Structure (SMILES) | Activity (MDA-MB-231 [2]) | Activity (Glioma cell [6]) | inhibition (SF-295 [8]) | Activity (SF-295 [12]) | inhibition (U-251 [13]) | IC50 [14] | Activity (Glioma cell [15]) | IC50 [16] | Activity (U-251 [17]) | Activity [19] | further results
Active | inactive | Active | inactive | Dose-dependent effect | tde | 6.6 µM | Active | 31% | Active | C/C=C(\C)C(=O)O[C@H]1C[C@@H](C)[C@]2(OC)CC[C@](C)(/C=C3/OC(=O)C(COC(C)=O)=C31)O2 | Dose-dependent effect | Active | inactive | Dose-dependent effect | Active | 8.2 µM | Active | 6.6 µM | inactive | Toxic | Activity [20]: 42%; inhibition at 5 µM [21]: 90%; Activity (MCF7): Dose-dependent effect
Active | inactive | Active | inactive | Dose-dependent effect | tde | 6.5 µM | Active | 8% | Active | C/C=C(\C)C(=O)OCC1=C2/C(=C\[C@@]3(C)CC[C@](O)(O3)[C@H](C)C[C@@H]2O)OC1=O | Dose-dependent effect | Active | Active | Dose-dependent effect | Active | 9.6 µM | Active | 6.5 µM | inactive | Toxic | Activity [20]: 18%; inhibition at 5 µM [21]: 90%; Activity (MCF7): Dose-dependent effect
Active | inactive | Active | inactive | Dose-dependent effect | tde | 1.8 µM | Active | 49% | Active | C/C=C(\C)C(=O)O[C@H]1C[C@@H](C)[C@]2(O)CC[C@](C)(/C=C3/OC(=O)C(COC(C)=O)=C31)O2 | Dose-dependent effect | Active | Active | Dose-dependent effect | Active | 7.5 µM | Active | 3.5 µM | inactive | Toxic | Activity [20]: 67%; inhibition at 5 µM [21]: 90%; Activity (MCF7): Dose-dependent effect
